TDP2 absorb – blocks human TDP2 phosphodiesterase activity; hit rate 0.34% among 370,000; recombinant TDP2, T5PNP hydrolysis, p-nitrophenol absorbance 415 nm; O95551; AID 720702; inhibition, % at 12.8 µM;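 active = inhibition above the mean of all tested compounds plus 3 SD, set per campaign, cut at about 25% in these data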;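 note: 0% = DMSO with enzyme and 100% = buffer with substrate but no TDP2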
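System – recombinant human TDP2 · Quantity – TDP2 enzyme at 120 nM final · Doses – single concentration, 12.8 µM nominal, with 1% DMSO · Incubation – 2 h at 37 °C · Measured by – epi absorbance of p-nitrophenol freed from T5PNP by hydrolysis · Read-out – % inhibition relative to enzyme-containing and enzyme-free wells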
UHRF1 MBD2 ctr – human UHRF1 methylated DNA binding inhibitors; Q96T88; UHRF1 binding to methylated oligo, TR-FRET; inhibition, % at 4.4 µM; hit rate 0.75% among 370,000; AID 687016; in the data active = inhibition above about 21%;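 note: UHRF1 SRA domain binding a hemimethylated CpG hairpin DNA probe; 0% = median of test compound wells and 100% = reference inhibitor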
Target sequence (Q96T88 whole entry, looked up, the tested form may be a part): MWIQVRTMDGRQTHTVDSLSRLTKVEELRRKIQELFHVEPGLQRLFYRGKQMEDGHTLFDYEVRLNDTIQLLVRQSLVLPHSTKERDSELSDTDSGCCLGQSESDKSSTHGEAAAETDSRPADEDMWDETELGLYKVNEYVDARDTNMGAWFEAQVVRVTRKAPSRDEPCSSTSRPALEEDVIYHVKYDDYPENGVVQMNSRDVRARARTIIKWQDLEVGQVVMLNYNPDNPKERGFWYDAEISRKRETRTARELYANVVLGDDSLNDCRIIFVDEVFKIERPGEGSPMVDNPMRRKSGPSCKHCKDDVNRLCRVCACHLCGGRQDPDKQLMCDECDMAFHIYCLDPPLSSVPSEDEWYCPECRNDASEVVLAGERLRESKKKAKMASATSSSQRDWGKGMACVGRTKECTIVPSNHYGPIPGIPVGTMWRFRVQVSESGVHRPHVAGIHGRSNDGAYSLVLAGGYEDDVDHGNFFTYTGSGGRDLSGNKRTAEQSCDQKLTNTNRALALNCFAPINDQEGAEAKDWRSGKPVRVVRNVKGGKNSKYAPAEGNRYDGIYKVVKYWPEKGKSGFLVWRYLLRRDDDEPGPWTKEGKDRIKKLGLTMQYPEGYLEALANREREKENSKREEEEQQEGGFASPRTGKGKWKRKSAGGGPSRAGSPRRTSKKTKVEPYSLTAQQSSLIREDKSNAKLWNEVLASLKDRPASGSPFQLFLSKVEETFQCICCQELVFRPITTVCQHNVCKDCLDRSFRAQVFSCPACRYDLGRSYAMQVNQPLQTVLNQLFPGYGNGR
MBD2 inh – MBD2-methylated oligo binding inhibition. Q9UBB5. TR-FRET, MBD2 binding to methylated oligonucleotide. inhibition, % at 4.4 µM. hit rate 0.31% among 370,000. AID 686964; in the data active = inhibition above about 13%
LEDGF integ inh – blocks HIV-1 LEDGF/p75-dependent DNA integration; AID 743269; TR-FRET IN-LEDGF/p75 DNA integration, Eu/Cy5; inhibition, % at 3.7 µM; hit rate 0.64% among 370,000;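 active = inhibition above the screen-wide mean plus 3 SD, cut at about 13% in these data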;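 note: signal is the Cy5 over europium emission ratio at 671 and 618 nm; 0% = plate median of compound wells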
Numbers without * were called inactive. The list is not random: actives were taken first. Their share in the collection is about 1.6%.

SMILES	TDP2 absorb	UHRF1 MBD2 ctr	MBD2 inh	LEDGF integ inh
Cc1ccc(C)c2[nH]c(=O)c(CN(Cc3nnnn3C3CCCCC3)CC3CCCO3)cc12 (stereo not drawn)	2.2	-1.6	0.6	2.1
COCCNC(=O)/C(C#N)=C/c1ccc(-c2ccc(S(=O)(=O)N3CCOCC3)cc2)o1	-2.5	69.1*	-5.3	0.5
O=C(CCc1nnc2ccc(N3CCCCC3)nn12)NCc1ccco1	11.1	24.6*	3.2	2.5
O=C(c1cccc(S(=O)(=O)Nc2ccccc2Cl)c1)N1CCCCCC1	4.0	0.7	1.9	-1.6
Cc1ccc(CN2CCC[C@]3(N[C@H](c4ccc(C)cc4)[C@@H]4C(=O)N(Cc5ccccc5)C(=O)[C@@H]43)C2=O)cc1	-4.1	22.1*	-0.4	5.7
CC1=CC(=O)N(c2cccc3c(N4C(=O)C=C(C)C4=O)cccc23)C1=O	-1.5	23.4*	14.9*	7.2
CCCCNc1nc(Cl)nc(Nc2ccc(C)cc2)n1	9.5	21.3*	7.1	1.1
C#CCNC(=O)C[C@@H]1C(=O)N2CCCC3=C2[C@@]1(C(=O)OCC)CCC3	-1.4	3.5	7.3	0.1
O=C1CCC(C(=O)N(c2ccccc2)C2(C(=O)NC3CCCCC3)CCCCC2)N1 (stereo not drawn)	9.9	-4.5	-4.7	1.0
O=C1NC(=Nc2ccccc2Cl)S/C1=C\c1ccc(C(=O)O)cc1	1.0	0.1	-0.4	1.5
Cc1cc(NC(=O)CCC(=O)N(C(C(=O)NC(C)(C)C)c2ccccc2Cl)C(C)(C)C)no1 (stereo not drawn)	-2.5	25.2*	5.6	-0.5
Cc1cnc(C(=O)OCC(=O)N2C(C)CCCC2C)cn1 (stereo not drawn)	-1.5	23.5*	-1.2	-3.1
COC(=O)[C@H](C(C)C)N(CCCc1cn(Cc2ccccc2)nn1)S(=O)(=O)c1ccccc1Br	-0.2	-2.7	3.2	1.9
C#CC1c2ccccc2CCN1CC=C (stereo not drawn)	3.3	-4.2	-3.8	4.5
Cc1ccc(C)c(NNC(N)=S)c1	6.0	0.4	-2.1	-1.8
COc1ccc2c(c1)-c1nc(N)sc1CC2	-4.5	-3.7	-6.9	-3.8
OCCNc1ncnc2c1ncn2[C@H]1CN(Cc2cccs2)C[C@@H](CO)O1	-3.4	25.8*	1.6	2.1
COc1ccc(C)cc1NC(=O)C(OC(=O)CNC(=O)c1cc(C)cc(C)c1)c1ccccc1 (stereo not drawn)	-11.3	-2.1	2.6	-0.3
Cc1ccnc2nc(C(=O)Nc3ccc4c(c3)OCO4)nn12	-4.2	23.0*	10.2	1.6
CCOc1ccc(-n2c(SCc3ccc(C#N)cc3)nnc2-c2ccco2)cc1	-0.6	1.7	9.3	-2.6
COC(=O)C(C)Sc1ncnc2c1c(-c1ccccc1)cn2-c1ccc(OC)cc1 (stereo not drawn)	-6.2	3.6	-2.6	2.6
Cc1ccc2nc3c(c(C(=O)O)c2c1)CCC3	18.9	21.4*	-3.4	-0.1
COc1ccc(CN2CC(C(=O)NCCCN3CCCCCC3)CC2=O)cc1 (stereo not drawn)	0.8	1.0	-2.8	1.1
O=S1(=O)c2ccc(Br)cc2OC[C@H](Cc2ccccc2)N1Cc1cn(CCC2OCCCO2)nn1	-10.3	-0.4	-0.1	3.0
O=C(Nc1ccc(F)c(Cl)c1)Nc1csc2ccccc12	-5.8	4.7	3.5	-2.0
SMILES	TDP2 absorb	UHRF1 MBD2 ctr	MBD2 inh	LEDGF integ inh
CCc1ccc(S(=O)(=O)Nc2ccc(-c3ccc4nncn4n3)cc2)s1	-2.5	23.4*	0.1	-4.2
COc1cccc(NC(=O)N2CC[C@@H]3[C@H]2c2cc(-c4cccc(C#N)c4)ccc2N(C)[C@@H]3CO)c1	8.0	0.8	-0.2	-5.9
O=C(N(c1ccccn1)c1ccccn1)C12CC3CC(CC(C3)C1)C2	-2.5	1.3	0.7	2.9
O=C(Cn1cnc2c(NCc3ccccc3)ncnc21)NCc1ccc2[nH]ccc2c1	2.2	23.6*	5.7	-0.6
Cc1ccc(N(C(=O)C2CCC(=O)N2)C2(C(=O)NC3CCCC3)CCCCC2)cc1 (stereo not drawn)	4.8	77.8*	-2.3	0.2
CCC(C(=O)NCC1CCCO1)N(C(=O)CNS(=O)(=O)c1ccccc1)c1ccc(F)cc1 (stereo not drawn)	-0.7	10.7	7.8	89.4*
CC(=O)N1CC=C2C(C#N)=C(N)C(C#N)(C#N)[C@H](c3ccoc3)[C@H]2C1	6.5	-6.8	-5.3	1.4
Fc1c(-c2ccc3ncnc(NCc4cccs4)c3c2)ccc2c1OCO2	-4.2	-3.0	-6.3	4.7
O=C(COc1ccc(Cl)cc1)OCc1ccc(Cl)cc1	-1.9	40.1*	3.1	-1.7
CN(C)c1cccc2c(S(=O)(=O)NC(=O)[C@H]3O[C@@H](n4ccc(=O)[nH]c4=O)[C@H](O)[C@@H]3O)cccc12	-0.3	-5.6	3.9	4.2
COc1ccc(-n2c(CN3CCC(C(N)=O)CC3)nc3ccc([N+](=O)[O-])cc3c2=O)c(OC)c1	-3.6	4.3	5.8	23.4*
Cn1c(C(=O)N2CCCC(C(=O)NCc3cccs3)C2)cc2sccc21 (stereo not drawn)	-8.8	-0.1	-4.9	5.5
CCOc1ccc(S(=O)(=O)N(CC(=O)N/N=C/c2ccc(-c3ccc([N+](=O)[O-])cc3)o2)c2ccccc2)cc1	-15.1	28.0*	11.7	5.7
O=C1CN(C(=O)C2CCCC2)CCN1	-3.4	63.3*	-0.1	-1.3
CC1(C)N([O-])c2cc([N+](=O)[O-])ccc2[N+]1=O	6.3	7.2	-10.2	20.7*
CCCCNC(=O)C(=O)N/N=C/c1cccc(Br)c1	-2.9	4.0	-2.0	-1.4
CCOc1ccccc1C(=O)Nc1ccc2nc(C)[nH]c(=O)c2c1	-7.3	2.5	-6.4	3.2
CN(Cc1ccco1)S(=O)(=O)c1cc(F)ccc1CN1C(=O)c2cccnc2C1=O	19.4	24.3*	9.4	-0.9
COc1cc(O)c(C(CC(=O)N2CCCC(C)C2)c2ccccc2)c(OC)c1 (stereo not drawn)	-1.6	13.1	8.1	3.1
O=C(CCNC(=O)c1ccccc1Cl)NNC(=O)c1ccccc1O	-12.3	34.3*	2.8	-10.9
O=C1/C(=C\c2ccc(O)cc2)SC(=S)N1c1cccnc1	-5.0	-2.3	-0.1	3.7
CC[C@@]1(C(=O)OC)N[C@H](CN(C)C(=O)Nc2ccc(C(F)(F)F)cc2)[C@@H]2C(=O)N(C)C(=O)[C@@H]21	-0.5	21.7*	5.6	-4.2
O=C(COC(=O)C1CCN(S(=O)(=O)c2ccccc2)CC1)NC(=O)c1ccc(OC(F)F)cc1	4.8	25.9*	3.1	8.0
O=C1CCC/C=C\C[C@@H](CC(=O)N(CCO)Cc2ccccc2)C(=O)N[C@H](c2ccccc2)CO1	7.7	22.1*	4.6	1.6
Brc1ccc2nc(-c3ccco3)c(Cc3ccccc3)n2c1	-19.9	10.5	9.5	2.0
SMILES	TDP2 absorb	UHRF1 MBD2 ctr	MBD2 inh	LEDGF integ inh
CC(C)CC(=O)NCCCCc1ccccc1	5.1	21.0*	-2.0	3.3
CC1CN(S(=O)(=O)c2ccc(C(=O)Nc3ccc(S(=O)(=O)Nc4ncccn4)cc3)cc2)CC(C)O1 (stereo not drawn)	-1.5	36.0*	1.2	-4.5
COc1cccc(C#Cc2cnc3c(c2)C(=O)N([C@@H](C)CO)C[C@H](C)[C@H](CN(C)C(=O)C2CCC2)O3)c1	4.5	21.8*	9.5	-9.8
NC(=O)[C@@H]1CCCN1C(=O)[C@H](CCc1ccccc1)NC(=O)[C@H]1O[C@@H](n2cnc3c(N)ncnc32)[C@H](O)[C@@H]1O	3.1	0.9	1.1	-1.8
CC(COc1ccccc1C#N)CN1CCC(C(O)(c2ccccc2)c2ccccc2)CC1 (stereo not drawn)	-3.5	-0.7	-3.1	-0.6
Cc1cc(O)c(-c2cc(C(=O)Nc3cccnc3)[nH]n2)cc1C	-3.4	3.0	4.3	-7.5

Screening results deposited in PubChem BioAssay by The Scripps Research Institute Molecular Screening Center.
